# Laboratory results from ChEMBL document CHEMBL2440017, “Discovery of a potent, selective, and orally bioavailable histamine H3 receptor antagonist SAR110068 for the treatment of sleep-wake disorders” (Bioorg Med Chem Lett, 2013).
# pEC50, pKi: −log10 of the molar value. Calls of active or inactive are those of the source. No cut-off for these calls is given here.
# Assays:
# Mus musculus [1] = test: Toxicity in mouse assessed as tremors at 100 mg/kg, po; type: organism-based; set-up: dose 100 mg/kg, route oral; conditions: in vivo
# [2] = Solubility of the compound in gastrointestinal tract simulation medium; type: physicochemical
# Plasma [3] = test: Metabolic stability in human plasma; type: ADME, cell-free
# Method in brief: (§1)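 Compound stability measured in plasma of each species in vitro.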
# Salmonella typhimurium [4] = test: Genotoxicity in Salmonella typhimurium at 3 to 1000 ug/ml by Ames 2 test; type: toxicity, organism-based; conditions: salmonella enterica subsp. enterica serovar typhimurium
# Method in brief: (§2)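 Ames II and micronucleus tests, Ames over 3–1000 µg/mL and MNT over 5–950 µg/mL. Each run with and without metabolic activation by human liver microsome preparations.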
# [5] = Metabolic stability in guinea pig microsomes; type: ADME, Cavia porcellus, Microsome
# Method in brief: (§3)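 Percentage biotransformation measured in vitro in liver microsomes of each species.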
# Histamine H3 receptor [6] = biological target: T1, Histamine H3 receptor (Homo sapiens, UniProt Q9Y5N1); test: Displacement of [3H]N-alpha-methylhistamine from human histamine H3 receptor expressed in CHO cells; type: cell-based
# T1 sequence (Q9Y5N1 whole entry): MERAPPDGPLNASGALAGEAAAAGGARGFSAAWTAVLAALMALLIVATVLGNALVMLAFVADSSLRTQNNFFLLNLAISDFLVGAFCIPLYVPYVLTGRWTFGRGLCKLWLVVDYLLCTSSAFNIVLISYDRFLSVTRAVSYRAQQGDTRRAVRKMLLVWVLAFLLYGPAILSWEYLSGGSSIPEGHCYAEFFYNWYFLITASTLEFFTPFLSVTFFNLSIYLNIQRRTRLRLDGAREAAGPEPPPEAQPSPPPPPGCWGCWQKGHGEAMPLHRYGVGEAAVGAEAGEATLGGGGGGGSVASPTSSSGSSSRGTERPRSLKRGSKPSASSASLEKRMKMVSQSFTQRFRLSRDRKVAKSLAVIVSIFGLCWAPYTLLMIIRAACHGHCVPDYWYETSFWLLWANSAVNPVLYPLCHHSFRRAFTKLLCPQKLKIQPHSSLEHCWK
# [7] = Metabolic stability in monkey microsomes; type: ADME, Macaca mulatta, Microsome; conditions: rhesus monkey; method in brief: as §3
# Histamine H3 receptor [8] = biological target: T1, Histamine H3 receptor; test: Antagonist activity at human histamine H3 receptor expressed in CHO cells co-expressing CRE-Luc; type: functional, cell-based
# Mus musculus [9] = test: Neurologic toxicity in mouse at 10 to 30 mg/kg, po; type: organism-based; set-up: dose 10-30 mg/kg, route oral; conditions: in vivo
# Method in brief: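 Acute oral behavioral safety evaluation in mice. Oral doses were 0, 10 and 30 mg/kg. Behavioral, neurologic and autonomic signs were scored.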
# Plasma [10] = test: Clearance in OF1 mouse plasma at 2 mg/kg, iv; type: ADME, organism-based; set-up: dose 2 mg/kg, route intravenous; conditions: in vivo
# Method in brief: (§4)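 Male OF1 mice or male Sprague-Dawley rats, single 2 mg/kg i.v. dose. Mouse vehicle 50% 1-methyl-2-pyrrolidinone in saline at 1.0 mg/mL; rat vehicle saline at 0.5 mg/mL. Plasma and brain levels followed over time; AUC0-inf, t1/2 and clearance derived from exposure. Brain/plasma ratio uses i.v. AUC0-inf.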
# Rattus norvegicus [11] = test: Awakening activity in rat assessed as increased wakefulness at 3 to 10 mg/kg, po after 4 hrs; type: functional, organism-based
# Method in brief: (§5)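 Rats given compound orally at 3 or 10 mg/kg, or reference drugs i.p. or p.o. at 10 mg/kg. EEG recorded during the light phase and scored as wakefulness, slow wave sleep and REM sleep. Time-course analysis of the effects.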
# [12] = Elimination half life in Sprague-Dawley rat plasma at 2 mg/kg, iv; type: ADME, organism-based; set-up: dose 2 mg/kg, route intravenous; conditions: read-out: beta t1/2 (converted); method in brief: as §4
# Rattus norvegicus [13] = test: Awakening activity in rat assessed as decrease in slow wave and REM sleep at 3 to 10 mg/kg, po; type: functional, organism-based; method in brief: as §5
# [14] = Metabolic stability in rat microsomes; type: ADME, Microsome; method in brief: as §3
# Plasma [15] = test: Metabolic stability in rat plasma; type: ADME, cell-free; method in brief: as §1
# [16] = AUC (0 to infinity) in Sprague-Dawley rat plasma at 2 mg/kg, iv; type: ADME, organism-based; set-up: time infinity, dose 2 mg/kg, route intravenous; method in brief: as §4
# [17] = AUC (0 to infinity) in Sprague-Dawley rat plasma at 10 mg/kg, po; type: ADME, organism-based; set-up: time infinity, dose 10 mg/kg, route oral
# Method in brief: (§6)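 Oral gavage at 10 mg/kg to male OF1 mice (vehicle 5% DMSO/0.5% MC/0.2% Tween80, 1.0 mg/mL) or male Sprague-Dawley rats (vehicle 0.5% MC/0.2% Tween80, 1.0 mg/mL). Plasma and brain exposure and half-life determined.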
# [18] = Elimination half life in Sprague-Dawley rat plasma at 10 mg/kg, po; type: ADME, organism-based; set-up: dose 10 mg/kg, route oral; conditions: read-out: beta t1/2 (converted); method in brief: as §6
# [19] = Ratio of AUC (0 to infinity) in Sprague-Dawley rat brain to AUC (0 to infinity) in Sprague-Dawley rat at 2 mg/kg, iv; type: ADME, organism-based; set-up: dose 2 mg/kg, route intravenous; conditions: read-out: Ratio AUC
# Method in brief: (§7)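 Male Sprague–Dawley rats received 2 mg/kg i.v. (0.5 mg/mL in saline) or 10 mg/kg p.o. (1.0 mg/mL in 0.5% MC/0.2% Tween80). Plasma and brain AUC0-inf were measured, and the B/P ratio was calculated from i.v. AUC0-inf.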
# [20] = Activation of p-glycoprotein (unknown origin); conditions: human
# [21] = Elimination half life in OF1 mouse brain at 2 mg/kg, iv; type: ADME, organism-based; set-up: dose 2 mg/kg, route intravenous; conditions: read-out: beta t1/2 (converted); method in brief: as §4
# [22] = AUC in OF1 mouse plasma at 10 mg/kg, po; type: ADME, organism-based; set-up: dose 10 mg/kg, route oral; method in brief: as §6
# [23] = Metabolic stability in dog microsomes; type: ADME, Canis lupus familiaris, Microsome; method in brief: as §3
# Histamine receptor H3 = Histamine receptor H3 (Macaca mulatta, UniProt Q865E1); test: Displacement of [3H]N-alpha-methylhistamine from rhesus monkey histamine H3 receptor expressed in CHO cells; type: cell-based
# Histamine receptor H3, sequence (Q865E1 whole entry): as the sequence (Q9Y5N1 whole entry) above, with D148N, A240G, V282A, A289T, T290A, V300A, H442Q counted along it
# Method in brief: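 Membranes from CHO cells stably expressing rhesus monkey H3 receptor. Competition binding against [3H]N-α-methylhistamine; Ki values are means of three or more determinations.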
# [24] = AUC (0 to infinity) in OF1 mouse brain at 2 mg/kg, iv; type: ADME, organism-based; set-up: time infinity, dose 2 mg/kg, route intravenous; method in brief: as §4
# [25] = Oral bioavailability in OF1 mouse plasma at 10 mg/kg; type: ADME, organism-based
# Method in brief: (§8)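 Male OF1 mice received 2 mg/kg i.v. (1.0 mg/mL in 50% 1-methyl-2-pyrrolidinone/saline) or 10 mg/kg p.o. (1.0 mg/mL in 5% DMSO/0.5% MC/0.2% Tween80). Plasma and brain AUC0-inf were measured, and the B/P ratio was calculated from i.v. AUC0-inf.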
# [26] = Volume of distribution in Sprague-Dawley rat plasma at 2 mg/kg, iv; type: ADME, organism-based; set-up: dose 2 mg/kg, route intravenous; method in brief: as §7
# [27] = Volume of distribution in OF1 mouse plasma at 2 mg/kg, iv; type: ADME, organism-based; set-up: dose 2 mg/kg, route intravenous; method in brief: as §8
# [28] = Induction of CYP450 in human hepatocytes at 1 to 60 uM; type: ADME, cell-based, Hepatocyte
# Method in brief: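 Human hepatocytes (n = 4) exposed at 1–60 concentration and examined for induction of CYP isoforms.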
# [29] = Drug degradation in water after 48 hrs at room temperature; type: physicochemical; conditions: read-out: Drug degradation
# Method in brief: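 Compound kept 48 h at room temperature in water, aqueous solutions of pH 1.0–7.4, DMSO, or GI-tract simulation medium. Percent degradation measured.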
# Plasma [30] = test: Metabolic stability in mouse plasma; type: ADME, cell-free; method in brief: as §1
# [31] = Genotoxicity in micronucleus (unknown origin) at 5 to 950 ug/ml; method in brief: as §2
# Salmonella typhimurium [32] = test: Genotoxicity in Salmonella typhimurium at 3 to 1000 ug/ml by Ames 2 test in presence of human liver microsomes; type: toxicity, organism-based; conditions: salmonella enterica subsp. enterica serovar typhimurium; method in brief: as §2
# [33] = Elimination half life in Sprague-Dawley rat brain at 2 mg/kg, iv; type: ADME, organism-based; set-up: dose 2 mg/kg, route intravenous; conditions: read-out: beta t1/2 (converted); method in brief: as §4
# [34] = Distribution coefficient, log D of the compound at pH 7.4; type: physicochemical; conditions: octanol/water
# [35] = AUC in Sprague-Dawley rat brain at 10 mg/kg, po; type: ADME, organism-based; set-up: dose 10 mg/kg, route oral; method in brief: as §6
# [36] = Inhibition of CYP450 in human hepatocytes at > 100 uM; type: ADME, cell-based, Hepatocyte
# Plasma [37] = test: Clearance in Sprague-Dawley rat plasma at 2 mg/kg, iv; type: ADME, organism-based; set-up: dose 2 mg/kg, route intravenous; conditions: in vivo; method in brief: as §4
# Hepatocyte = test: Clearance in human hepatocytes; type: ADME, cell-based
# Method in brief: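 Human hepatocytes in vitro, n = 4 preparations. Metabolic clearance expressed per 10^6 hepatocytes per hour. Also tested at a lower 0.5 concentration to check for concentration dependence.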
# [38] = AUC (0 to infinity) in Sprague-Dawley rat brain at 2 mg/kg, iv; type: ADME, organism-based; set-up: dose 2 mg/kg, route intravenous, time infinity; method in brief: as §4
# [39] = biological target: Histamine H3 receptor (Cavia porcellus) (UniProt Q9JI35); test: Antagonist activity at histamine H3 receptor in guinea pig ileum assessed as inhibition of RAMH-induced inhibition of electrical field-stimulated contraction; type: tissue-based
# Histamine H3 receptor (Cavia porcellus), sequence (Q9JI35 whole entry): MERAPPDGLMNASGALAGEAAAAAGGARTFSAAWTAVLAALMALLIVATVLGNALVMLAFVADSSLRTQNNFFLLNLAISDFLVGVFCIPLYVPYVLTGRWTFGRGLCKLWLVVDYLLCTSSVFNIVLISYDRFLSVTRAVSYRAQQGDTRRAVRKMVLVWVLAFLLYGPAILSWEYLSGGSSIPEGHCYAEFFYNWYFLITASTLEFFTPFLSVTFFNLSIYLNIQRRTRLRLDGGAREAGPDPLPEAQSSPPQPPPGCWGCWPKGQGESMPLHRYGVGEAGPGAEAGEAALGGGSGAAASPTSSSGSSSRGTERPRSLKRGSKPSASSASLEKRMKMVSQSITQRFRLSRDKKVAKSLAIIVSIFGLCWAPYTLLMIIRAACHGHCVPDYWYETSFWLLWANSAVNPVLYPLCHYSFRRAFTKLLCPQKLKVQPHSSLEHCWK
# Method in brief: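 Isolated guinea pig ileum contracted by electrical field stimulation. Contractions inhibited with the H3 agonist RAMH; test compound examined for competitive antagonism of this RAMH effect.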
# [40] = AUC (0 to infinity) in OF1 mouse plasma at 2 mg/kg, iv; type: ADME, organism-based; set-up: dose 2 mg/kg, route intravenous, time infinity; method in brief: as §4
structure (smiles),measurement,setting,value
Cc1cc(N2CC[C@H](N3CCC[C@@H]3C)C2)ccc1NC(=O)C1CCOCC1,Activity,Mus musculus [1],Non-toxic
same,solubility,[2],> 2500 µg/mL
same,Stability,Plasma [3],Stable
same,Activity,Salmonella typhimurium [4],Non-toxic
same,Stability,[5],Stable
same,pKi,Histamine H3 receptor [6],9.00
same,Stability,[7],Stable
same,pEC50,Histamine H3 receptor [8],9.05
same,Activity,Mus musculus [9],Non-toxic
same,clearance,Plasma [10],30 mL/min/kg
same,Activity,Rattus norvegicus [11],Active
same,half-life,[12],4.3 h
same,Activity,Rattus norvegicus [13],Active
same,Stability,[14],Stable
same,Stability,Plasma [15],Stable
same,AUC(0-inf),[16],2100 ng·h/mL
same,AUC(0-inf),[17],8400 ng·h/mL
same,half-life,[18],3 h
same,Kp,[19],0.33
same,Activity,[20],Not Active
same,half-life,[21],0.83 h
same,AUC,[22],3200 ng·h/mL
same,Stability,[23],Stable
same,pKi,Histamine receptor H3,9.01
same,AUC(0-inf),[24],380 ng·h/mL
same,bioavailability,[25],58%
same,Vd,[26],3.1 L/kg
same,Vd,[27],3.5 L/kg
same,Activity,[28],Not Active
same,degraded at 48 h,[29],< 2%
same,Stability,Plasma [30],Stable
same,Activity,[31],Non-toxic
same,Activity,Salmonella typhimurium [32],Non-toxic
same,half-life,[33],3.6 h
same,logD,[34],0.15
same,AUC,[35],4200 ng·h/mL
same,inhibition (INH),[36],Not Active
same,clearance,Plasma [37],16.7 mL/min/kg
same,CLH,Hepatocyte,0.031 mL/h
same,AUC(0-inf),[38],700 ng·h/mL
same,inhibition,[39],Active
same,AUC(0-inf),[40],1100 ng·h/mL
